Compound activity: PubChem, several laboratories
Rows were chosen to be rich in hits. Some 2.6% of all compounds tested hit in one or more screens of this group.
SENP8 block-1 – SENP8 protease inhibitors, primary screen, biochemical, luminescence. 330,000 compounds, 1.2% hits. Sentrin-specific protease 8 (Homo sapiens), Q96LD8. purified SENP8, Z-RLRGG-aminoluciferin cleavage. inhibition, % at 10 µM; in the data active = inhibition above about 50%
Platelet DG rel – inhibitors of platelet dense granule secretion, primary screen, cell-based, MLPCN, human platelets; human platelet-rich plasma, SFLLRN dense granule ATP release, luminescence; inhibition, %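 (compounds screened at 7.5 µM in platelet-rich plasma)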; 300,000 compounds, 0.22% hits;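 active = mean replicate score, as percent of positive control, at or above 50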
SENP1 FRET inh – human SENP1 catalytic domain inhibitors, primary screen, biochemical, FRET, uHTS; inhibition, % at 10 µM; AID 624204, 2012; recombinant SENP1 catalytic domain, CyPet-SUMO1-YPet FRET cleavage; 360,000 compounds, 0.21% hits;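 active = inhibition at least 30% at 10 µM, raw YFP signal under a set limit, fluorescence ratio 0.5 to 1.5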
Target sequence (Q9P0U3 419-644 limits assumed): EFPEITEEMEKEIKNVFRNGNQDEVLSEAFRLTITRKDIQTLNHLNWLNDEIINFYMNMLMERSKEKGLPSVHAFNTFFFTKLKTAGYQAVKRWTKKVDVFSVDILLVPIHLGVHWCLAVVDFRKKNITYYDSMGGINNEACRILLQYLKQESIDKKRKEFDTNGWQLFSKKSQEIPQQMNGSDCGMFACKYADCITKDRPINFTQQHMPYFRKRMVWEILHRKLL
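system = hSENP1 catalytic domain, recombinant | reagent = SFCypet-SUMO1-SFYpet substrate at 25 nM | doses = one dose per compound, 10 µM, 0.5% DMSO | incubation = enzyme reaction for 50 min at room temperature, dark | measured by = FRET, CFP and YFP emission | controls = no-enzyme low, enzyme-DMSO high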
SENP6 block – SENP6 protease inhibitors, primary screen, biochemical, luminescence, uHTS | inhibition, % at 10 µM | Recombinant SENP6 catalytic domain, aminoluciferin luminescence | AID 2599, 2010 | Sentrin-specific protease 6 (Homo sapiens), Q9GZR1 | 330,000 compounds, 1.8% hits;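 active = inhibition above about 50% at the single tested dose, limit read from the data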
SENP7 inh – SENP7 protease inhibitors, primary screen, biochemical, luminescence, uHTS | Sentrin-specific protease 7 (Homo sapiens), Q9BQF6 | recombinant SENP7, Z-RLRGG-aminoluciferin luminescence, 40 min | inhibition, % at 5 µM | 330,000 compounds, 1.5% hits;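 active = inhibition above about 50% at the single test dose, limit read from the data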
SENP8 block-2 – human SENP8 protease inhibitors, primary screen, biochemical, fluorescence, Nedd8 protein substrate, uHTS; Sentrin-specific protease 8 (Homo sapiens), Q96LD8; AID 602440, 2012; recombinant SENP8; inhibition, % at 20 µM; 360,000 compounds, 0.64% hits; in the data active = inhibition mostly above about 40%, no sharp cut-off; inactive = mostly below about 27%
SENP8 confirm – SENP8 protease inhibitors, retest, confirmation, biochemical, luminescence, single concentration; shares compounds with SENP7 inh; Recombinant SENP8, Z-RLRGG-aminoluciferin luminescence, 60 min; inhibition, % at 12.5 µM; 6,200 compounds, 40% hits; AID 488912, 2010;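 active = mean inhibition across replicates above about 50%, limit read from the data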
SENP6 conf – SENP6 protease inhibitors, confirmation, biochemical, luminescence, single concentration; shares compounds with SENP7 inh; recombinant SENP6, Z-RLRGG-aminoluciferin luminescence; inhibition, % at 12.5 µM; 6,200 compounds, 58% hits; AID 488915, 2010
SENP7 conf – SENP7 protease inhibitors, retest, confirmation, biochemical, luminescence, single concentration | shares compounds with SENP7 inh | recombinant SENP7, Z-RLRGG-aminoluciferin luminescence, 40 min | inhibition, % at 12.5 µM | 6,200 compounds, 69% hits | AID 488917, 2010
Casp3 SENP sel – caspase-3 protease inhibitors, confirmation, selectivity assay for SENP inhibitor project, biochemical, single concentration; shares compounds with SENP7 inh; purified caspase-3, Z-DEVD-aminoluciferin luminescence, 60 min; inhibition, % at 12.5 µM; 6,200 compounds, 60% hits;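 active = mean inhibition above about 50%, limit read from the data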
Target sequence (P42574 28-227 limits assumed): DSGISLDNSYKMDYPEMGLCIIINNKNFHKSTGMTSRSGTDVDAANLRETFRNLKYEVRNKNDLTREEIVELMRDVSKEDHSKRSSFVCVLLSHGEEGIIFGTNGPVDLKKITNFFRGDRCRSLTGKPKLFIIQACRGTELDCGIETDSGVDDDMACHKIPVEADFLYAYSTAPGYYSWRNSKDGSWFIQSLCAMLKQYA
Luc interf – luminescence interference (SENP counter-screen); shares compounds with SENP7 inh; Pre-incubated SENP8/Z-RLRGG-aminoluciferin, luciferase luminescence interference; inhibition, % at 12.5 µM; 6,200 compounds, 39% hits;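 active = mean inhibition above about 50% when retested at one dose, limit read from the data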
Hits are given with their value.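 Rule for the calls, unless noted: active = mean inhibition above about 50% in the one-dose retest (limit read from the data); inactive = the rest.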

`O=C(Nc1ccncc1)Nc1ccc(F)c(Cl)c1` gave SENP8 block-1 inactive, Platelet DG rel inactive, SENP1 FRET inh inactive, SENP6 block inactive, SENP7 inh inactive and SENP8 block-2 inactive.
For COc1ccc(-c2nc(C3CCCCC3)no2)cc1OC the results were SENP8 block-1 inactive, Platelet DG rel inactive, SENP1 FRET inh inactive, SENP6 block inactive, SENP7 inh inactive and SENP8 block-2 inactive.
For COc1ccc(/C=C/c2ccc3cccc(O)c3n2)cc1Br the results were SENP8 block-1 inactive, Platelet DG rel inactive, SENP1 FRET inh inactive, SENP6 block inactive, SENP7 inh 63, SENP8 block-2 inactive, SENP8 confirm inactive, SENP6 conf inactive, SENP7 conf inactive, Casp3 SENP sel inactive and Luc interf inactive.
Screening Cc1cc(C=C2C(=O)c3ccccc3C2=O)c(C)n1-c1cccc(C(=O)O)c1 returned SENP8 block-1 89.9, Platelet DG rel inactive, SENP1 FRET inh inactive, SENP6 block 91.3, SENP7 inh 51.5, SENP8 block-2 inactive, SENP8 confirm 97.4, SENP6 conf 97.6, SENP7 conf 101.2, Casp3 SENP sel 95.1 and Luc interf 92.0.
CC(OC(=O)c1ccccc1Nc1ccc(SC(F)F)cc1)C(N)=O (stereo unspecified) was read as SENP8 block-1 inactive, Platelet DG rel inactive, SENP1 FRET inh inactive, SENP6 block inactive, SENP7 inh inactive and SENP8 block-2 inactive.
`O=C(O)c1ccc(/C=N/Nc2nc3ccccc3[nH]2)cc1` gave SENP8 block-1 inactive, Platelet DG rel inactive, SENP1 FRET inh inactive, SENP6 block inactive, SENP7 inh 58, SENP8 block-2 inactive, SENP8 confirm inactive, SENP6 conf inactive, SENP7 conf inactive, Casp3 SENP sel inactive and Luc interf inactive.
O=C(NCc1ccccc1)c1c(F)c(F)c(F)c(F)c1F was read as SENP8 block-1 52, SENP1 FRET inh inactive, SENP6 block inactive, SENP7 inh inactive, SENP8 block-2 inactive, SENP8 confirm inactive, SENP6 conf inactive, SENP7 conf inactive, Casp3 SENP sel inactive and Luc interf inactive.
`Nc1ccc(C(=O)Nc2nc3ccccc3s2)cc1` gave SENP8 block-1 91, Platelet DG rel inactive, SENP1 FRET inh inactive, SENP6 block 91, SENP7 inh 94, SENP8 block-2 inactive, SENP8 confirm 95, SENP6 conf 95, SENP7 conf 101, Casp3 SENP sel 86 and Luc interf 91.
Cc1ccccc1NC(=O)Nc1ccccc1C(=O)NCc1ccccc1 was read as SENP8 block-1 inactive, Platelet DG rel inactive, SENP1 FRET inh inactive, SENP6 block inactive, SENP7 inh inactive and SENP8 block-2 inactive.
